According to ChEMBL document CHEMBL1125912, “Topically active carbonic anhydrase inhibitors. 4. [(Hydroxyalkyl)sulfonyl]benzene and [(hydroxyalkyl)sulfonyl]thiophenesulfonamides” (J Med Chem, 1991):
Values after ≈ are worked out from the molar mass of the structure shown.

What was measured:
[1] = Partition coefficient (pH 7.4); format: ADME; conditions: octanol/water
Procedure, shortened: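 1-Octanol/phosphate buffer partition at pH 7.4 and 0.1 ionic strength. The compound was equilibrated between the phases and the concentration in each phase was measured by UV spectrophotometry.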

Carbonic anhydrase 2 = Carbonic anhydrase 2 (Homo sapiens, UniProt P00918); assay: Inhibitory activity against human carbonic anhydrase II using pH stat assay; format: functional; conditions: read-out: I50
[2] = Solubility (buffer pH 7.4); format: physicochemical; conditions: read-out: S
Procedure, shortened: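 Solubility in 50 mM phosphate buffer, pH 7.4.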

[3] = Dissociation constant (pKa) (determined in 30% EtOH/water); format: physicochemical
Oryctolagus cuniculus [4] = assay: Tested in vivo for the IOP (intraocular pressure) recovery after 50 uL dose of 2% concentration in albino rabbits.; format: functional, Eye
Procedure, shortened: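 Conscious albino rabbits. Aqueous humor production was assessed indirectly by IOP recovery rate. A single bilateral 50-µL instillation of 2% (w/v) in 0.5% aqueous (hydroxyethyl)cellulose vehicle was given. Results are percent change from control, tested by Dunnett's two-tailed test (P<0.05).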

Oryctolagus cuniculus [5] = species: Oryctolagus cuniculus; assay: Maximum fall in IOP after 50 uL dose of 0.5% concentration in alpha-CT rabbit model.; format: functional
Procedure, shortened: (§1)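 Alpha-chymotrypsinized rabbit model of ocular hypertension. Single 50-µL bilateral instillation of a 0.5% (w/v) solution in 0.5% aqueous (hydroxyethyl)cellulose vehicle. Read-out is the fall in IOP.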

Oryctolagus cuniculus [6] = species: Oryctolagus cuniculus; assay: Maximum fall in IOP after 50 microL dose of 0.5% concentration in alpha-CT rabbit model.; format: functional; procedure, shortened: as §1
Oryctolagus cuniculus [7] = species: Oryctolagus cuniculus; assay: Maximum fall in IOP after 50 uL dose of 0.5% concentration in alpha-CT rabbit model; format: functional; procedure, shortened: as §1
Oryctolagus cuniculus [8] = species: Oryctolagus cuniculus; assay: Maximum fall in IOP after 50uL dose of 0.5% concentration in alpha-CT rabbit model; ns = 'no significant statistical change'; format: functional, organism-based; procedure, shortened: as §1

NS(=O)(=O)c1ccc(SCCCO)cc1
D [1]: 6.25
IC50 (Carbonic anhydrase 2): 20 nM
solubility [2]: 1400 µg/mL (≈ 5.66 mM)
pKa [3]: 10.2

NS(=O)(=O)c1ccc(SCCCCO)c(F)c1
D [1]: 19
IC50 (Carbonic anhydrase 2): 1.5 nM
solubility [2]: 1000 µg/mL (≈ 3.58 mM)
pKa [3]: 9.82

NS(=O)(=O)c1ccc(S(=O)(=O)CCCCO)cc1
D [1]: 0.25
IC50 (Carbonic anhydrase 2): 7 nM
solubility [2]: 2100 µg/mL (≈ 7.16 mM)
pKa [3]: 9.6

NS(=O)(=O)c1ccc(CCCO)cc1
D [1]: 1.48
IC50 (Carbonic anhydrase 2): 64 nM
solubility [2]: 20000 µg/mL (≈ 92.9 mM)
pKa [3]: 10.2

NS(=O)(=O)c1ccc(S(=O)(=O)CCO)cc1
Change from control (Oryctolagus cuniculus [4]): -41%
D [1]: 0.14
IC50 (Carbonic anhydrase 2): 24 nM
Max fall in IOP (Oryctolagus cuniculus [5]): -10.8 mmHg
solubility [2]: 6600 µg/mL (≈ 24.9 mM)
pKa [3]: 9.38

CC(=O)Oc1ccc2cc(S(N)(=O)=O)sc2c1
Max fall in IOP (Oryctolagus cuniculus [6]): -5.5 mmHg
Change from control (Oryctolagus cuniculus [4]): -43%

COC(=O)c1cc(S(N)(=O)=O)ccc1SCCCO
Max fall in IOP (Oryctolagus cuniculus [7]): -4.5 mmHg
Change from control (Oryctolagus cuniculus [4]): -30%
D [1]: 5.5
IC50 (Carbonic anhydrase 2): 700 nM
solubility [2]: 1300 µg/mL (≈ 4.26 mM)
pKa [3]: 9.3

NS(=O)(=O)c1ccc(SCCO)c([N+](=O)[O-])c1
D [1]: 2.4
IC50 (Carbonic anhydrase 2): 21 nM
solubility [2]: 500 µg/mL (≈ 1.8 mM)
pKa [3]: 9.42

NS(=O)(=O)c1ccc(S(=O)(=O)CCCCO)s1
D [1]: 0.46
IC50 (Carbonic anhydrase 2): 2.3 nM
solubility [2]: 9900 µg/mL (≈ 33.1 mM)
pKa [3]: 8.67

NS(=O)(=O)c1ccc(SCCO)s1
D [1]: 2.4
IC50 (Carbonic anhydrase 2): 30 nM
solubility [2]: 49000 µg/mL (≈ 205 mM)
pKa [3]: 9.46

NS(=O)(=O)c1ccc(S(=O)(=O)CCO)c(F)c1
Max fall in IOP (Oryctolagus cuniculus [8]): No significance
Change from control (Oryctolagus cuniculus [4]): -37%
D [1]: 0.25
IC50 (Carbonic anhydrase 2): 5 nM
solubility [2]: 3300 µg/mL (≈ 11.6 mM)
pKa [3]: 9

NS(=O)(=O)c1ccc(S(=O)(=O)CCCCO)c(F)c1
D [1]: 0.55
IC50 (Carbonic anhydrase 2): 4 nM
solubility [2]: 4300 µg/mL (≈ 13.8 mM)
pKa [3]: 9.18

CC(=O)OCCCS(=O)(=O)c1ccc(S(N)(=O)=O)s1
D [1]: 1.47
IC50 (Carbonic anhydrase 2): 5 nM
solubility [2]: 920 µg/mL (≈ 2.81 mM)
pKa [3]: 8.05

CC(=O)OCCCCCc1ccc(S(N)(=O)=O)cc1
Change from control (Oryctolagus cuniculus [4]): -33%
D [1]: 73
Max fall in IOP (Oryctolagus cuniculus [5]): -6.4 mmHg
solubility [2]: 1200 µg/mL (≈ 4.21 mM)
pKa [3]: 10.3

CC(C)(O)CCS(=O)(=O)c1ccc(S(N)(=O)=O)cc1
D [1]: 0.82
IC50 (Carbonic anhydrase 2): 25 nM
solubility [2]: 3500 µg/mL (≈ 11.4 mM)
pKa [3]: 9.28

CC(C)(O)CCSc1ccc(S(N)(=O)=O)cc1
Max fall in IOP (Oryctolagus cuniculus [8]): No significance
Change from control (Oryctolagus cuniculus [4]): -51%
D [1]: 25.2
IC50 (Carbonic anhydrase 2): 20 nM
solubility [2]: 400 µg/mL (≈ 1.45 mM)
pKa [3]: 10

NS(=O)(=O)c1ccc(S(=O)(=O)CCCO)c(C(=O)O)c1
D [1]: 0.002
IC50 (Carbonic anhydrase 2): 900 nM
solubility [2]: 53000 µg/mL (≈ 164 mM)
pKa [3]: 9.28

COC(=O)c1cc(S(N)(=O)=O)ccc1S(=O)(=O)CCO
Max fall in IOP (Oryctolagus cuniculus [7]): -6.3 mmHg
Change from control (Oryctolagus cuniculus [4]): -24%
D [1]: 0.34
IC50 (Carbonic anhydrase 2): 30 nM
solubility [2]: 33400 µg/mL (≈ 103 mM)
pKa [3]: 9.2

Nc1cc(S(N)(=O)=O)ccc1S(=O)(=O)CCO
D [1]: 0.25
IC50 (Carbonic anhydrase 2): 51 nM
solubility [2]: 13200 µg/mL (≈ 47.1 mM)
pKa [3]: 9.5

NS(=O)(=O)c1ccc(S(=O)(=O)CCCO)c([N+](=O)[O-])c1
D [1]: 0.9
solubility [2]: 800 µg/mL (≈ 2.47 mM)
pKa [3]: 8

NS(=O)(=O)c1cc2c(s1)S(=O)(=O)CCC2O (stereo not drawn)
Change from control (Oryctolagus cuniculus [4]): -40%
Max fall in IOP (Oryctolagus cuniculus [5]): -6.9 mmHg
pKa [3]: 8.2

NS(=O)(=O)c1ccc(SCCCCO)s1
D [1]: 9
IC50 (Carbonic anhydrase 2): 3 nM
solubility [2]: 9300 µg/mL (≈ 34.8 mM)
pKa [3]: 9.5

NS(=O)(=O)c1ccc(SCCCCCO)cc1
D [1]: 10.9
IC50 (Carbonic anhydrase 2): 4.3 nM
solubility [2]: 600 µg/mL (≈ 2.18 mM)
pKa [3]: 9.25

NS(=O)(=O)c1ccc(SCCO)cc1
D [1]: 2.3
solubility [2]: 3500 µg/mL (≈ 15 mM)
pKa [3]: 9.27

NS(=O)(=O)c1ccc(SCCCCO)cc1
D [1]: 8.48
IC50 (Carbonic anhydrase 2): 9 nM
solubility [2]: 800 µg/mL (≈ 3.06 mM)
pKa [3]: 10.2

NS(=O)(=O)c1ccc(CCCO)c(F)c1
IC50 (Carbonic anhydrase 2): 20 nM

NS(=O)(=O)c1ccc(SCCCO)c(C(=O)O)c1
D [1]: 0.01
IC50 (Carbonic anhydrase 2): 10000 nM
solubility [2]: 8800 µg/mL (≈ 30.2 mM)
pKa [3]: 9.94

CC(C)COC(=O)OCCCS(=O)(=O)c1ccc(S(N)(=O)=O)s1
solubility [2]: 80 µg/mL (≈ 0.208 mM)

NS(=O)(=O)c1ccc(CCCCO)cc1
D [1]: 3.7
IC50 (Carbonic anhydrase 2): 15 nM
solubility [2]: 14700 µg/mL (≈ 64.1 mM)
pKa [3]: 10.3

NS(=O)(=O)c1cc2ccc(O)cc2s1
Max fall in IOP (Oryctolagus cuniculus [6]): -5.4 mmHg
Change from control (Oryctolagus cuniculus [4]): -31%

COCC(=O)OCCCS(=O)(=O)c1ccc(S(N)(=O)=O)s1
D [1]: 0.72
IC50 (Carbonic anhydrase 2): 4.5 nM
solubility [2]: 970 µg/mL (≈ 2.71 mM)
pKa [3]: 8.1

Nc1cc(S(N)(=O)=O)ccc1S(=O)(=O)CCCO
D [1]: 0.33
IC50 (Carbonic anhydrase 2): 23 nM
solubility [2]: 8400 µg/mL (≈ 28.5 mM)
pKa [3]: 9.15

NS(=O)(=O)c1ccc(S(=O)(=O)CCCO)cc1
Max fall in IOP (Oryctolagus cuniculus [8]): No significance
Change from control (Oryctolagus cuniculus [4]): -37%
D [1]: 0.23
IC50 (Carbonic anhydrase 2): 12 nM
solubility [2]: 7200 µg/mL (≈ 25.8 mM)
pKa [3]: 8.98

NS(=O)(=O)c1ccc(SCCCO)c(F)c1
Max fall in IOP (Oryctolagus cuniculus [7]): -3.6 mmHg
Change from control (Oryctolagus cuniculus [4]): -30%
D [1]: 9.8
IC50 (Carbonic anhydrase 2): 3.5 nM
solubility [2]: 900 µg/mL (≈ 3.39 mM)
pKa [3]: 9.64

NS(=O)(=O)c1ccc(S(=O)(=O)CCCO)c(F)c1
Max fall in IOP (Oryctolagus cuniculus [7]): -6.2 mmHg
Change from control (Oryctolagus cuniculus [4]): -43%
D [1]: 0.39
IC50 (Carbonic anhydrase 2): 4.5 nM
solubility [2]: 6600 µg/mL (≈ 22.2 mM)
pKa [3]: 9.02

NS(=O)(=O)c1ccc(S(=O)(=O)CC(O)CO)cc1 (stereo not drawn)
solubility [2]: 14900 µg/mL (≈ 50.5 mM)
pKa [3]: 9.35

NS(=O)(=O)c1ccc(SCCCO)s1
D [1]: 7
IC50 (Carbonic anhydrase 2): 10 nM
solubility [2]: 9500 µg/mL (≈ 37.5 mM)
pKa [3]: 9.32

NS(=O)(=O)c1ccc(SCCO)c(C(=O)O)c1
D [1]: 0.01
solubility [2]: 9300 µg/mL (≈ 33.5 mM)
pKa [3]: 10.4

NS(=O)(=O)c1ccc(SCCCO)c(Cl)c1
D [1]: 39
IC50 (Carbonic anhydrase 2): 9 nM
solubility [2]: 280 µg/mL (≈ 0.994 mM)
pKa [3]: 9.45

CC(=O)OCCCCc1ccc(S(N)(=O)=O)cc1
solubility [2]: 8000 µg/mL (≈ 29.5 mM)
pKa [3]: 10.5

NS(=O)(=O)c1ccc(CCCCCO)cc1
Change from control (Oryctolagus cuniculus [4]): -38%
D [1]: 11
IC50 (Carbonic anhydrase 2): 8 nM
solubility [2]: 2600 µg/mL (≈ 10.7 mM)
pKa [3]: 10.3

CC(C)CNCCCS(=O)(=O)c1ccc(S(N)(=O)=O)s1
D [1]: 0.45
IC50 (Carbonic anhydrase 2): 18 nM
pKa [3]: 9.3

NS(=O)(=O)c1ccc(S(=O)(=O)CCO)s1
D [1]: 0.29
IC50 (Carbonic anhydrase 2): 6 nM
solubility [2]: 22000 µg/mL (≈ 81.1 mM)
pKa [3]: 8.65

CC(=O)OCCCc1ccc(S(N)(=O)=O)cc1
Max fall in IOP (Oryctolagus cuniculus [6]): -4.5 mmHg
Change from control (Oryctolagus cuniculus [4]): -18%
D [1]: 9.6
solubility [2]: 1600 µg/mL (≈ 6.22 mM)
pKa [3]: 10.2

CC(=O)OCCS(=O)(=O)c1ccc(S(N)(=O)=O)s1
D [1]: 1.3
IC50 (Carbonic anhydrase 2): 5.5 nM
solubility [2]: 880 µg/mL (≈ 2.81 mM)
pKa [3]: 8.65

NS(=O)(=O)c1ccc(S(=O)(=O)CCCO)s1
D [1]: 0.44
IC50 (Carbonic anhydrase 2): 6 nM
solubility [2]: 14600 µg/mL (≈ 51.2 mM)
pKa [3]: 8.32

NS(=O)(=O)c1ccc(SCCCO)c([N+](=O)[O-])c1
D [1]: 9.1
IC50 (Carbonic anhydrase 2): 23 nM
solubility [2]: 100 µg/mL (≈ 0.342 mM)
pKa [3]: 9.38

COC(=O)c1cc(S(N)(=O)=O)ccc1S(=O)(=O)CCCO
D [1]: 0.5
IC50 (Carbonic anhydrase 2): 20 nM
solubility [2]: 1500 µg/mL (≈ 4.45 mM)
pKa [3]: 8.9

NS(=O)(=O)c1ccc(SCCO)c(F)c1
Max fall in IOP (Oryctolagus cuniculus [8]): No significance
Change from control (Oryctolagus cuniculus [4]): -34%
D [1]: 5.3
IC50 (Carbonic anhydrase 2): 9 nM
solubility [2]: 6000 µg/mL (≈ 23.9 mM)
pKa [3]: 9.76
